Converted amounts (≈) assume the structure as drawn.
Assays:
Type in all cases: functional
HCT-15 [1] = experiment: Antiproliferative activity against human HCT15 cells assessed as cell growth at 500 uM by SRB assay; details: read-out: Activity
A549 = experiment: Antiproliferative activity against human A549 cells by SRB assay
OVCAR-4 [2] = experiment: Antiproliferative activity against human OVCAR4 cells assessed as cell growth at 50 uM by SRB assay; details: read-out: Activity
A498 [3] = experiment: Antiproliferative activity against human A498 cells assessed as cell growth at 0.5 uM by SRB assay; details: read-out: Activity
LOX IMVI [4] = experiment: Antiproliferative activity against human LOXIMVI cells assessed as cell growth at 0.5 uM by SRB assay; details: read-out: Activity
SK-MEL-2 = experiment: Antiproliferative activity against human SK-MEL-2 cells assessed as cell growth at 50 uM by SRB assay; details: read-out: Activity
UACC-257 [5] = experiment: Antiproliferative activity against human UACC257 cells assessed as cell growth at 5 uM by SRB assay; details: read-out: Activity
LOX IMVI [6] = experiment: Antiproliferative activity against human LOXIMVI cells assessed as cell growth at 50 uM by SRB assay; details: read-out: Activity
NCI-H226 = experiment: Antiproliferative activity against human NCI-H226 cells assessed as cell growth at 500 uM by SRB assay; details: read-out: Activity
DU-145 = experiment: Antiproliferative activity against human DU145 cells by SRB assay
Malme-3M [7] = experiment: Antiproliferative activity against human MALME-3M cells assessed as cell growth at 5 uM by SRB assay; details: read-out: Activity
UACC-62 = experiment: Antiproliferative activity against human UACC62 cells assessed as cell growth at 50 uM by SRB assay; details: read-out: Activity
NCI-H460 = experiment: Antiproliferative activity against human NCI-H460 cells assessed as cell growth at 500 uM by SRB assay; details: read-out: Activity
OVCAR-4 [8] = experiment: Antiproliferative activity against human OVCAR4 cells assessed as cell growth at 0.5 uM by SRB assay; details: read-out: Activity
SK-MEL-28 = experiment: Antiproliferative activity against human SK-MEL-28 cells by SRB assay
NCI-H322M = experiment: Antiproliferative activity against human NCI-H322M cells assessed as cell growth at 0.5 uM by SRB assay; details: read-out: Activity
HOP-62 [9] = experiment: Antiproliferative activity against human HOP62 cells assessed as cell growth at 500 uM by SRB assay; details: read-out: Activity
HCC 2998 = experiment: Antiproliferative activity against human HCC2998 cells assessed as cell growth at 50 uM by SRB assay; details: read-out: Activity
A498 [10] = experiment: Antiproliferative activity against human A498 cells by SRB assay
SR = experiment: Antiproliferative activity against human SR cells assessed as cell growth at 5 uM by SRB assay; details: read-out: Activity
OVCAR-8 = experiment: Antiproliferative activity against human OVCAR8 cells assessed as cell growth at 0.5 uM by SRB assay; details: read-out: Activity
CCRF-CEM = experiment: Antiproliferative activity against human CCRF-CEM cells by SRB assay
K562 = experiment: Antiproliferative activity against human K562 cells assessed as cell growth at 5 uM by SRB assay; details: read-out: Activity
[11] = tested on: Radical scavenging activity; experiment: Antioxidant activity assessed as DPPH radical scavenging activity after 20 mins
Outline: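 Test solution at several concentrations (100 µL) mixed with 900 µL of 0.04 mg/mL DPPH in methanol, held 20 min at room temperature, absorbance read at 517 nm. Inhibition % = [(Ac − As)/Ac] × 100, with a blank holding 100 µL methanol in place of sample. Inhibition plotted against concentration; EC50 (mean ± SD) from linear regression of three determinations.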

SK-OV-3 = experiment: Antiproliferative activity against human SKOV3 cells by SRB assay
ACHN = experiment: Antiproliferative activity against human ACHN cells assessed as cell growth at 5 uM by SRB assay; details: read-out: Activity
OVCAR-4 [12] = experiment: Antiproliferative activity against human OVCAR4 cells assessed as cell growth at 500 uM by SRB assay; details: read-out: Activity
HOP-62 [13] = experiment: Antiproliferative activity against human HOP62 cells assessed as cell growth at […] by SRB assay; details: read-out: Activity
SN12C = experiment: Antiproliferative activity against human SN12C cells assessed as cell growth at 500 uM by SRB assay; details: read-out: Activity
TK-10 = experiment: Antiproliferative activity against human TK10 cells assessed as cell growth at 500 uM by SRB assay; details: read-out: Activity
HCT-15 [14] = experiment: Antiproliferative activity against human HCT15 cells assessed as cell growth at 5 uM by SRB assay; details: read-out: Activity
MCF7 = experiment: Antiproliferative activity against human MCF7 cells assessed as cell growth at 50 uM by SRB assay; details: read-out: Activity
Malme-3M [15] = experiment: Antiproliferative activity against human MALME-3M cells assessed as cell growth at 50 uM by SRB assay; details: read-out: Activity
[16] = Antiproliferative activity against human […] cells by SRB assay
U-251 = experiment: Antiproliferative activity against human U251 cells assessed as cell growth at 0.5 uM by SRB assay; details: read-out: Activity
UACC-257 [17] = experiment: Antiproliferative activity against human UACC257 cells assessed as cell growth at 500 uM by SRB assay; details: read-out: Activity
SF-295 = experiment: Antiproliferative activity against human SF295 cells assessed as cell growth at 500 uM by SRB assay; details: read-out: Activity
UO-31 = experiment: Antiproliferative activity against human UO31 cells assessed as cell growth at 5 mM by SRB assay; details: read-out: Activity
SNB-75 = experiment: Antiproliferative activity against human SNB75 cells assessed as cell growth at 50 uM by SRB assay; details: read-out: Activity
IGROV-1 = experiment: Antiproliferative activity against human IGROV1 cells by SRB assay
[18] = read-out: LC50 (the source's name)
[19] = read-out: pLC50 (the source's name) (converted)

In the case of `O=C(/C=C/c1ccc(O)c(O)c1)OCCc1ccc(O)c(O)c1`, the growth at 500 µM (HCT-15 [1]) is reported as 38%, the GI50 (A549; read-out: GI50) is reported as 17.7 µM and the CC50 (A549; [18]) is reported as greater than 50 µM. It also gave a TGI (A549; read-out: TGI) greater than 50 µM, a GI50 (A549; read-out: pGI50 (converted)) of 17.8 µM and a CC50 (A549; [19]) greater than 50.1 µM. The TGI (A549; read-out: pTGI) was greater than 50.1 µM, the growth at 50 µM (OVCAR-4 [2]) was 92% and the growth at 0.5 µM (A498 [3]) was 94%. For the same compound, the growth at 0.5 µM (LOX IMVI [4]) was 92%, the growth at 50 µM (SK-MEL-2) was 91% and the growth at 5 µM (UACC-257 [5]) was 92%. The growth at 50 µM (LOX IMVI [6]) was 98%, the growth at 500 µM (NCI-H226) was 79% and the GI50 (DU-145; read-out: GI50) was 9.75 µM. It also gave a CC50 (DU-145; [18]) greater than 50 µM, a GI50 (DU-145; read-out: pGI50 (converted)) of 9.77 µM and a CC50 (DU-145; [19]) greater than 50.1 µM. For the same compound, the TGI (DU-145; read-out: pTGI (converted)) was 30.2 µM, the growth at 5 µM (Malme-3M [7]) was 98% and the growth at 50 µM (UACC-62) was 84%. For the same compound, the growth at 500 µM (NCI-H460) was 94%, the growth at 0.5 µM (OVCAR-4 [8]) was 99% and the GI50 (SK-MEL-28; read-out: GI50) was 6.51 µM. It also gave a CC50 (SK-MEL-28; [18]) greater than 50 µM, a TGI (SK-MEL-28; read-out: TGI) greater than 50 µM and a GI50 (SK-MEL-28; read-out: pGI50 (converted)) of 6.46 µM. The CC50 (SK-MEL-28; [19]) was greater than 50.1 µM, the TGI (SK-MEL-28; read-out: pTGI) was greater than 50.1 µM and the growth at 0.5 µM (NCI-H322M) was 90%. It also gave a growth at 500 µM (HOP-62 [9]) of 95%, a growth at 50 µM (HCC 2998) of 98% and a GI50 (A498 [10]; read-out: GI50) of 8.05 µM. It also gave a CC50 (A498 [10]; [18]) greater than 50 µM, a TGI (A498 [10]; read-out: TGI) of 36.1 µM and a GI50 (A498 [10]; read-out: pGI50 (converted)) of 8.13 µM. For the same compound, the CC50 (A498 [10]; [19]) was greater than 50.1 µM, the TGI (A498 [10]; read-out: pTGI (converted)) was 36.3 µM and the growth at 5 µM (SR) was 81%. The growth at 0.5 µM (OVCAR-8) was 78%, the GI50 (CCRF-CEM) was 0.75 µM and the CC50 (CCRF-CEM; [18]) was greater than 50 µM. The TGI (CCRF-CEM; read-out: TGI) was 5.33 µM, the CC50 (CCRF-CEM; [19]) was greater than 50.1 µM and the TGI (CCRF-CEM; read-out: pTGI (converted)) was 5.37 µM. The growth at 5 µM (K562) was 95%, the EC50 [11] was 4.7 µg/mL (≈ 14.9 µM) and the GI50 (SK-OV-3; read-out: GI50) was 13.7 µM. It also gave a CC50 (SK-OV-3; [18]) greater than 50 µM, a TGI (SK-OV-3; read-out: TGI) greater than 50 µM and a GI50 (SK-OV-3; read-out: pGI50 (converted)) of 13.2 µM. The CC50 (SK-OV-3; [19]) was greater than 50.1 µM, the TGI (SK-OV-3; read-out: pTGI) was greater than 50.1 µM and the growth at 5 µM (ACHN) was 95%. The growth at 500 µM (OVCAR-4 [12]) was 58%, the growth (HOP-62 [13]) was 38% and the growth at 500 µM (SN12C) was 65%. The growth at 500 µM (TK-10) was 81%, the growth at 5 µM (HCT-15 [14]) was 88% and the growth at 50 µM (MCF7) was 92%. It also gave a growth at 50 µM (Malme-3M [15]) of 102%, a GI50 ([16]; read-out: GI50) of 0.63 µM and a CC50 [16, 18] greater than 50 µM. It also gave a TGI ([16]; read-out: TGI) of 8.48 µM, a GI50 ([16]; read-out: pGI50 (converted)) of 0.631 µM and a CC50 [16, 19] greater than 50.1 µM. The TGI ([16]; read-out: pTGI (converted)) was 8.51 µM, the growth at 0.5 µM (U-251) was 102% and the growth at 500 µM (UACC-257 [17]) was 83%. It also gave a growth at 500 µM (SF-295) of 92%, a growth at 5000 µM (UO-31) of -14% and a growth at 50 µM (SNB-75) of 72%. The GI50 (IGROV-1; read-out: GI50) was 2.86 µM, the CC50 (IGROV-1; [18]) was greater than 50 µM and the TGI (IGROV-1; read-out: TGI) was 24.4 µM. The GI50 (IGROV-1; read-out: pGI50 (converted)) was 2.88 µM, the CC50 (IGROV-1; [19]) was greater than 50.1 µM and the TGI (IGROV-1; read-out: pTGI (converted)) was 15.5 µM.

— ChEMBL document CHEMBL1154899, “Synthesis and biological evaluation of caffeic acid 3,4-dihydroxyphenethyl ester” (J Nat Prod, 2010)
